Compounds with a hit are over-represented: about 2.6% of the library has one in this group of screens.
E-sel inducer: E-selectin induction on HUVECs; P16581; HUVEC E-selectin immunofluorescence imaging; normalized: neutral wells 0, TNF-alpha wells 100; activation, % at 7.58 µM; 0.37% of 260,000 active;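 active means mean E-selectin-positive cell signal at least 10% of the positive control, reached in at least 60% of replicates, without over 20% cell loss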
Target sequence (P16581 whole entry, looked up): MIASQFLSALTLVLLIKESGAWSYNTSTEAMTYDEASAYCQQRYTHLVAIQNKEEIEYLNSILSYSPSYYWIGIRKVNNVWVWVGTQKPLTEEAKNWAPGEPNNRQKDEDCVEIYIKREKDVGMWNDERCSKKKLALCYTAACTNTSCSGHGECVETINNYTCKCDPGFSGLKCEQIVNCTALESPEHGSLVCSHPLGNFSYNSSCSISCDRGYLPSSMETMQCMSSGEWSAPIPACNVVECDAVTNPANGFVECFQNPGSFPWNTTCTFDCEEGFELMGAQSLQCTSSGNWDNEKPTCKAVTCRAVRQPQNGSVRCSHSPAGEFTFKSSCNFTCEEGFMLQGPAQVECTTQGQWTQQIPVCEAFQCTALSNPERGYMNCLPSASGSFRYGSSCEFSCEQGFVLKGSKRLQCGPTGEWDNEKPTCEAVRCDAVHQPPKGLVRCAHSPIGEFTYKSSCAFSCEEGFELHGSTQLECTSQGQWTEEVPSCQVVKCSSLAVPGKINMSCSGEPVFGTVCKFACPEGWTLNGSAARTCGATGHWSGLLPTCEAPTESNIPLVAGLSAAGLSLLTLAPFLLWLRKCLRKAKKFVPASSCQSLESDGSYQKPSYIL
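Test system: HUVEC | Signal: Immunofluorescence imaging | Read-out: Percent E-selectin-positive cells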
DENV2 CPE: DENV2-induced cell death inhibition. 1.7% of 350,000 active. DENV2-infected cells, cytopathic effect rescue, plate reader. AID 651640. CPE inhibition, % at 9.99 µM; in the data active means CPE inhibition above about 20%, passing the limit was not always enough; tested in BHK-21 cells;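 further: 0% = median of neutral control wells and 100% = median of positive control wells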
ERAP1 inh: blocks human ERAP1 aminopeptidase activity. Q9NZ08. recombinant ERAP1, Leu-AMC fluorescence, 60 min. inhibition, % at 10.7 µM. 0.15% of 340,000 active;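 active means mean replicate inhibition of at least 30%, or all replicates individually reaching that 30% level; inactive means mean below 30% and not every replicate reaching it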;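 further: 0% = neutral control wells and 100% = L-leucinethiol positive control wells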
F508del corr: correctors of CFTR F508del function in bronchial epithelial cells; CFBE cells, YFP halide quenching; stimulated with forskolin plus potentiator P3; % fluorescence drop versus neutral controls; activity (quench increase), % at 7.58 µM; 0.36% of 350,000 active; AID 720511;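 active means mean added fluorescence quench of at least 8% versus neutral control, with both replicates also reaching 8%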;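 further: cells transiently co-express mutant CFTR-F508del with the halide-sensitive YFP; corrector assay measuring rescue of mutant channel to the surface after 24 h compound exposure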
miR-122 sensor: blocks miR-122 activity in Huh7 sensor cells; activation (reporter increase), % at 12.5 µM; Huh7 miR-122 Renilla luciferase sensor, 48 h; neutral wells = 0, positive control = 100; 0.3% of 340,000 active; AID 602342;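 active means mean replicate activation score at least 90 and every replicate individually at or above 90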;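 further: higher luciferase means less miR-122 activity so hits act as miR-122 inhibitors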
INS-1E GSIS act: GLuc luminescence reporter in INS-1E cells, primary screen for activators of glucose-dependent secretion of insulin; activation, % at 16.6 µM; INS-1E GLuc reporter insulin secretion, 2-3 h; AID 743287; 0.61% of 370,000 active;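 active means lowest replicate activation of at least 40%, so every replicate reaches that level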;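 further: 0% = median of neutral control wells and 100% = median of IBMX positive control wells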
An asterisk follows results filed as active; ? = inconclusive; . = not tested or not shown; ! = not active in a repeat; [ ] = remark or other dose.

SMILES | E-sel inducer | DENV2 CPE | ERAP1 inh | F508del corr | miR-122 sensor | INS-1E GSIS act
CN1C(=O)c2cc(NC(=O)c3cccs3)ccc2OC[C@@H]2O[C@H](CC(=O)O)CC[C@@H]21 | 0 | 2 | 3 | -3 | 15[16.7 µM] | -3
C[C@@H]1CN([C@@H](C)CO)C(=O)Cc2cc(NC(=O)Cc3ccccc3)ccc2O[C@@H]1CN(C)Cc1ccccc1 | 0 | -6 | 0 | 0 | 5[16.7 µM] | 0
C[C@@H]1CCCCO[C@@H](CN(C)Cc2ccc(C(=O)O)cc2)[C@@H](C)CN([C@@H](C)CO)C(=O)c2cc(NC(=O)C3CCCCC3)ccc2O1 | 0 | 38* | -6 | -2 | -3[16.7 µM] | 6
C[C@@H]1CN([C@@H](C)CO)C(=O)c2cc(NC(=O)Nc3ccc(F)cc3)ccc2O[C@@H](C)CCCCO[C@H]1CN(C)Cc1ccccc1 | 0 | 40* | 3 | 1 | 0[16.7 µM] | -22
C[C@]12CCC(=O)N1CCc1c2[nH]c2ccccc12 | . | 14 | -1 | -2 | . | .
O=C(C[C@@H]1CC[C@@H]2[C@H](COC[C@H](O)CN2Cc2ccc(Oc3ccccc3)cc2)O1)N1CCN(c2ccccc2)CC1 | 0 | 1 | -1 | 8.9* | -13[16.7 µM] | -5
C[C@@H]1CCCCO[C@H](CN(C)C(=O)Nc2ccc(C(F)(F)F)cc2)[C@@H](C)CN([C@H](C)CO)C(=O)c2cc(NC(=O)c3ccncc3)ccc2O1 | 0 | 21*! | 2 | 2 | 4 | -2
Nc1ccc(S(=O)(=O)Nc2cnc3ccccc3n2)cc1 | ? | 11 | -1 | 11*! | 12 | 10
c1ccc2c(c1)ccc1nnnn12 | -1 | -2 | -5 | 1 | 168* | -7
C[C@H]1CN([C@@H](C)CO)C(=O)c2cc(Br)cnc2O[C@H]1CN(C)C(=O)Nc1ccc(F)cc1 | 0 | -1 | -1 | . | -5[16.7 µM] | -3
COc1cc(/C=C(\CC(=O)O)c2nc3ccccc3s2)ccc1OCC(=O)Nc1ccccc1F | 0 | -4 | -5 | 18* | -4 | -5
Cc1cc(C)n2c(Nc3ccc4c(c3)OCCO4)c(CC(C)C)nc2n1 | 2 | 46* | 9 | -1 | . | 6
C[C@H](CO)N1C[C@H](C)[C@@H](CN(C)S(=O)(=O)c2cccs2)Oc2ccc(NC(=O)NC3CCCCC3)cc2CC1=O | 0 | 17 | -1 | 2 | -3[16.7 µM] | -8
CC(=O)Nc1ccc(-c2csc(NC(=O)CCCc3cccs3)n2)cc1 | . | 10 | 0 | 2 | -2 | -1
CCN1CCN(Cc2ccc(NC(=O)c3cccc(-c4ccc5nc(NC(=O)C6CC6)sc5n4)c3)cc2C(F)(F)F)CC1 | -8 | ? | . | -3 | . | 143*
COC(=O)c1cccc(N2CCCC2=O)c1 | 0 | -1 | 0 | -3 | -1 | .
O=C(NC1CCCCC1)c1cccnc1Sc1ccccc1Cl | 0 | 18 | -2 | -2 | 3 | 20
O=C(Nc1nnc([C@H]2C[C@H](O)[C@@H](CO)O2)s1)c1ccccc1F | 0 | 29* | 7 | -2 | 2 | 11
CCOC(=O)N1CCN(C(C(=O)NC2CCCC2)C(C)C)CC1 (stereo unspecified) | 0 | 30* | -3 | 0 | . | 11
O=S(=O)(Nc1ccc(-c2ccc3nncn3n2)cc1)c1ccccc1Cl | . | 7 | 0 | 3 | . | 40*
O=C(NC(O)C(=O)c1ccccc1)c1cccs1 (stereo unspecified) | . | 2 | . | -5 | -1 | -6
Cc1ccc(C(=O)c2c3ccc([N+](=O)[O-])cc3[n+]([O-])n2CCCN)cc1 | 0 | 21* | 1 | -4 | -9 | .
COc1ccc(S(=O)(=O)N(C)C[C@@H]2Oc3c(NC(=O)Nc4ccccc4)cccc3C(=O)N([C@H](C)CO)C[C@@H]2C)cc1 | 0 | . | . | -1 | -4[16.7 µM] | 1
CCOCC(=O)Nc1c(C(=O)N2CCN(c3ncccn3)CC2)oc2ccccc12 | . | 4 | 0 | 0 | 125* | -2
O=C(C[C@H]1C=C[C@H](NC(=O)Nc2ccccc2)[C@H](CO)O1)NCc1cccc(F)c1 | 0 | -3 | -5 | 0 | . | 14
SMILES | E-sel inducer | DENV2 CPE | ERAP1 inh | F508del corr | miR-122 sensor | INS-1E GSIS act
C[C@@H]1CN([C@@H](C)CO)C(=O)Cc2cc(NC(=O)Nc3ccccc3)ccc2O[C@@H]1CN(C)S(=O)(=O)c1cn(C)cn1 | 1 | 8 | 2 | -2 | 1[16.7 µM] | 2
Oc1c(C(Nc2cccc(C(F)(F)F)c2)c2ccncc2)ccc2cccnc12 (stereo unspecified) | -3 | -3 | 2 | -3 | . | 8
C[C@H](CO)N1C[C@H](C)[C@H](CN(C)Cc2ccncc2)Oc2c(NC(=O)Nc3ccc(F)cc3)cccc2C1=O | 105* | -1 | 1 | 4 | 4[16.7 µM] | 4
CC(=O)N1[C@H](CO)[C@@H](c2ccccc2)[C@H]1CN(CC(C)C)C(=O)c1ccccn1 | 0 | 11 | . | 0 | -50[16.7 µM] | 5
CNc1nc(OCC#N)nc(N2CCCCC2)n1 | . | -4 | -1 | 0 | . | 44*
O=C(Nc1cccc(C(F)(F)F)c1)OCCN1CCN(Cc2ccccc2)CCC1=O | 0 | 70* | 1 | 6 | -4 | -38
COc1ccc(NC(=O)N(C)C[C@H]2Oc3c(NS(=O)(=O)c4ccc(F)cc4)cccc3C(=O)N([C@@H](C)CO)C[C@H]2C)cc1 | 0 | ? | . | -2 | 0[16.7 µM] | -11
COc1ccc2c3c(n(C)c2c1)[C@H](CO)N(C(=O)Nc1ccc(F)cc1)CC31CN(C(=O)c2cccnc2)C1 | 0 | 25* | -3 | 0 | . | 0
COc1ccc(-c2ccccc2[C@@H]2[C@H](C#N)N(C(=O)C3CC3)[C@H]2CO)cc1 | 0 | 45* | 1 | 1 | . | 1
Cc1cc(NC(=O)CN2C(=O)c3ccccc3S2(=O)=O)no1 | -1 | 12 | 32* | 3 | 1 | 11
CCCC#Cc1cnc2c(c1)C(=O)N([C@@H](C)CO)C[C@@H](C)[C@@H](CN(C)Cc1ccccc1)O2 | 0 | 3 | 0 | 0 | . | 12
O=S(=O)(N[C@@H]1CC[C@H](CCn2cc(-c3ccccc3F)nn2)O[C@H]1CO)c1ccc(Cl)cc1 | 0 | 18 | 0 | 0 | . | -22
COCCCNc1oc(-c2ccccc2F)nc1C#N | 0 | 25* | -4 | 0 | -2 | 10
COCC(=O)Nc1ccc2c(c1)[C@@H]1C[C@@H](CC(=O)N3CCc4ccccc4C3)O[C@@H](CO)[C@@H]1O2 | 0 | 4 | -3 | -3 | 5[16.7 µM] | -1
COc1ccc(S(=O)(=O)N(C)C[C@@H]2Oc3ccc(NC(=O)CCCN(C)C)cc3C(=O)N([C@@H](C)CO)C[C@@H]2C)cc1 | 57* | 4 | 0 | 0 | 0[16.7 µM] | 4
Cc1cc(NS(=O)(=O)c2ccc(NC(=O)Cc3ccccc3)cc2)nc(C)n1 | . | -5 | -2 | -1 | . | 24
CC(C)NC(=O)Nc1ccc2c(c1)C(=O)N([C@@H](C)CO)C[C@@H](C)[C@H](CN(C)Cc1ccc(C(=O)O)cc1)OCCCC[C@@H](C)O2 | 1 | 22* | -1 | 0 | 6[16.7 µM] | 32
